The text below walks through data of ChEMBL document CHEMBL1148203, “Briarane diterpenes from two species of octocorals, Ellisella sp. and Pteroeides sp” (J Nat Prod, 2004).

Calls of active or inactive are those of the source. No cut-off for these calls is given here.

What all share (type): functional, cell-based
One assay relates to NBT2. The assay is described as follows: Induction of multinuclei formation in rat NBT2 cells assessed as inhibition of cytokinesis at 0.5 to 2 ug/mL after 72 hrs. In a few lines: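 Rat bladder epithelial NBT-II cells in modified Eagle's medium with 10% heat-inactivated FBS, streptomycin, amphotericin B and glutamic acid; exposed to graded briarane concentrations at 37 °C for 72 h; multinucleation scored by microscopy at 48 and 72 h.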

In the next assay the test system is KB-CV60. The assay is described as follows: Reversal of multidrug resistance in human KB-CV60 cells after 72 hrs by MTT assay. The method, boiled down: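 KB-CV60 MDR line (selected from KB-3-1, kept in 1 µg/mL cepharanthine and 60 ng/mL vincristine), RPMI 1640 with 10% newborn calf serum; 10 000 cells/well, 24 h preincubation at 37 °C, 5% CO2; anticancer agent plus sample for 48 h; MTT 3 h, formazan in DMSO, A540 gives % growth inhibition.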
For orientation: Tetrazolium assays rely on reduction of a dye to a coloured formazan, in cell work by metabolically active cells.

The subject of a further assay is KB-C2. The assay is described as follows: Reversal of multidrug resistance in human KB-C2 cells after 72 hrs by MTT assay. The method, boiled down: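 KB-C2 MDR line (selected from KB-3-1, kept in 2 µg/mL colchicine), RPMI 1640 with 10% newborn calf serum; 10 000 cells/well, 24 h preincubation at 37 °C, 5% CO2; colchicine plus sample added for 48 h; MTT 3 h, formazan in DMSO, absorbance 540 nm gives % growth inhibition; cytotoxicity checked in parental KB-3-1.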

As to `C=C1/C=C\[C@@H](OC(C)=O)[C@@]2(C)C=C[C@@H](OC(C)=O)[C@](O)(COC(C)=O)[C@@H]2[C@H](OC(C)=O)[C@]2(O)[C@@H](C)C(=O)O[C@H]2[C@H]1Cl`, in the assay with NBT2, the result was Active.
On the same count and under the same terms, as for `C=C1CC[C@@H](OC(C)=O)[C@@]2(C)[C@@H](OC(C)=O)CC[C@@]3(CO3)[C@@H]2[C@H](OC(C)=O)[C@]2(O)[C@@H](C)C(=O)O[C@H]2[C@H]1Cl`, the entry is “Active”.
In the case of `C=C1[C@H](Cl)[C@@H]2OC(=O)[C@H](C)[C@]23O[C@@]1(O)C[C@H](OC(C)=O)[C@]1(C)[C@H]([C@@H](C)[C@H](OC(=O)c2ccccc2)C[C@@H]1OC(C)=O)[C@@H]3OC(C)=O`, the outcome with KB-CV60 and in the assay on KB-C2 was Active.
Regarding `C=C1/C=C/[C@H](OC(C)=O)[C@@]2(C)[C@@H](OC(C)=O)C[C@H]3O[C@@]3(C)[C@@H]2[C@H](OC(C)=O)[C@]2(O)[C@@H](C)C(=O)O[C@H]2[C@H]1Cl`, the outcome in the assay with KB-CV60 and in the assay with KB-C2 was inactive.
Consider `CC(=O)OCC1=C/[C@@H]2OC(=O)[C@H](C)[C@@]2(O)[C@@H](OC(C)=O)[C@H]2[C@]3(C)O[C@@H]3C[C@H](OC(C)=O)[C@]2(C)[C@@H](OC(C)=O)\C=C\1`, for which the result in the assay with KB-CV60 and with KB-C2 was inactive.
In the case of `CCC(=O)O[C@@H]1C[C@H](OC(C)=O)[C@]2(C)[C@H](OC(C)=O)/C=C\C(CCl)=C/[C@@H]3OC(=O)[C@H](C)[C@@]3(O)[C@@H](OC(C)=O)[C@H]2[C@]1(C)O`, the outcome with KB-CV60 and in the assay on KB-C2 was inactive.
